JMJD2C inh: inhibitors of GASC-1 histone demethylase, primary screen, biochemical, fluorescence, DELFIA europium; AID 2099, 2009; inhibition, % at 2.35 µM; 330,000 compounds, 0.069% hits; Lysine-specific demethylase 4C (Homo sapiens), Q9H3R0; GST-JMJD2C(1-420) H3K9me3 demethylation;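 active = more than half of a compound's replicate wells show inhibition beyond 50%, single wells judged on their own value; inconclusive = some, but no more than half, of replicates pass 50% inhibition; inactive = no replicate passes 50% inhibition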;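 also: signal counts dimethyl H3K9 product captured on neutravidin plate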
697 NFkB inh: inhibitors of PMA/ionomycin-induced NF-kB reporter, 697 cells, primary screen, B-cell NF-kB inhibitor project, cell-based, luminescence, uHTS | inhibition, % at 4 µM | AID 435022, 2010 | 330,000 compounds, 0.33% hits | 697 B-cell NF-kB luciferase reporter, 16 h; in the data active = inhibition above about 35%
Jurkat NFkB inh: inhibitors of induced NF-kB luciferase reporter, primary screen, TCR NF-kB activation inhibitor project, cell-based, luminescence, uHTS; Jurkat, PMA/ionomycin-induced NF-kB luciferase reporter; inhibition, % at 4 µM; 330,000 compounds, 0.53% hits; AID 435003, 2010; in the data active = inhibition above about 50%
NR2E3 ag-1: NR2E3 agonists in two-hybrid cells, primary screen, cell-based, luminescence, CHO-S, Gal4-NCOR/VP16-NR2E3; Photoreceptor-specific nuclear receptor (Homo sapiens), Q9Y5X4; 360,000 compounds, 0.35% hits; luciferase; inhibition of corepressor binding, % at 3.98 µM; AID 602229, 2012;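 active = inhibition above the mean of all tested compounds plus 3 SD, cut at about 70% in these data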;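 also: higher means lower luciferase signal from less NR2E3 corepressor binding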
Target sequence (Q9Y5X4 whole entry, looked up, the tested form may be a part): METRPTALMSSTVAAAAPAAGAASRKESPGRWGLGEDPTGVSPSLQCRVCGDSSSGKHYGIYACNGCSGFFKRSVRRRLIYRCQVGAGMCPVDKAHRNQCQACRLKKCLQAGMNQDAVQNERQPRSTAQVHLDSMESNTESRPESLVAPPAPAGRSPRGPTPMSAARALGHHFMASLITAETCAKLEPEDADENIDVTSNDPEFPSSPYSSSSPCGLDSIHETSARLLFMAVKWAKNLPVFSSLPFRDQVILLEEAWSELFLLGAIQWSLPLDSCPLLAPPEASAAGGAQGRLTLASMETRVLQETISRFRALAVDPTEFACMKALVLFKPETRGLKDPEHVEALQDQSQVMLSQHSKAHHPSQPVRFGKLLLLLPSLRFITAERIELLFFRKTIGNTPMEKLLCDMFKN
GalR3 antagonist: GalR3 antagonists in HEK293 cells, primary screen, cell-based, fluorescence readout; Galanin receptor type 3 (Homo sapiens), O60755; HEK293 GalR3-CNG cAMP membrane potential fluorescence; galR3 body fused to GalR1 C-terminus; inhibition, % at 3 µM; 360,000 compounds, 0.44% hits; AID 651719, 2012;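 active = inhibition above the screen-wide average plus 3 SD, cut at about 13% in these data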;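 also: forskolin and galanin both at EC90 stimulate the cells; cAMP rise reported by CNG channel membrane potential dye signal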
Target sequence (O60755 1-299 limits assumed): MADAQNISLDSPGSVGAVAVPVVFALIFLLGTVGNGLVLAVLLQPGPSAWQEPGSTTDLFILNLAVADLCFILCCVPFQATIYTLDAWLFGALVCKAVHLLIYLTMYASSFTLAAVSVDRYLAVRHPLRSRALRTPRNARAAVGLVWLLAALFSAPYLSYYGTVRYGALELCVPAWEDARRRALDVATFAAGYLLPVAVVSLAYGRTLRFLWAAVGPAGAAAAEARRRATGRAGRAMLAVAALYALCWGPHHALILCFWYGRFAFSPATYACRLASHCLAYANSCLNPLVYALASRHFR
NR2E3 ag-2: inhibitors of NR2E3-RetCOR corepressor binding, primary screen, NR2E3 agonist project, biochemical, TR-FRET, GST-NR2E3, biotin-RetCOR | 320,000 compounds, 0.12% hits | Photoreceptor-specific nuclear receptor (Homo sapiens), Q9Y5X4 | AID 2300, 2010 | inhibition of corepressor binding, % at 4.78 µM | 1536-well;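 active = percent inhibition above the cutoff of mean plus 3 SD of all tested compounds, set per screening campaign, cut at about 20% in these data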
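System: GST-NR2E3 and biotin-RetCOR proteins; probe or stimulus: 7 nM biotin-RetCOR; doses: compound at 4.8 µM, single dose; schedule: Compound–protein incubation for 5 h at 4 °C; detection: time-resolved FRET; read-out: percent inhibition; controls: biotin wells as high control, 0.6% DMSO wells as low control; format: 1536-well plates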
Jurkat NFkB conf: PMA/ionomycin-induced NF-kB reporter inhibitors, Jurkat retest, confirmation, T-cell NF-kB inhibitor project, cell-based, luminescence, single concentration; 2,700 compounds, 27% hits; AID 435020, 2010; inhibition, % at 4 µM; Jurkat NF-kB luciferase, 16 h; shares compounds with Jurkat NFkB inh;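 active = inhibition reaching about 45% at 4 µM in either replicate, limit read from the data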
Large screens that a line does not name were inactive (follow-up assays come after a bar, where shown). Rows were chosen to be rich in hits. Some 1.5% of all compounds tested hit in one or more screens of this group.

CCOc1ccc(/C=C/C(O)=C2/C(=O)NC3(C)CC2c2ccccc2O3)cc1OC (stereo not drawn)	Jurkat NFkB inh 63.8 | Jurkat NFkB conf inactive
c1ccc2cc(CCO[C@H]3CCCCO3)ncc2c1	none (no result: NR2E3 ag-2)
COc1ccc(OC)c(C(=O)c2ccc(C(=O)Nc3ccc4ccccc4c3)cc2)c1	none
O=C(Nc1ccc(Oc2ccccc2)nc1)C1CCCCN1Cc1ccco1 (stereo not drawn)	Jurkat NFkB inh 53.1 | Jurkat NFkB conf inactive
COc1ccc(-c2noc(-c3ccc(Cl)cc3)n2)cc1	none (no result: NR2E3 ag-1, GalR3 antagonist)
O=C(C#Cc1ccccc1)c1ccco1	Jurkat NFkB inh 51 | Jurkat NFkB conf inactive
Cc1cc(C)c2nc(C)cc(N/N=C/c3ccc(O)cc3)c2c1	Jurkat NFkB inh 98 | Jurkat NFkB conf 81
CN1C2=CC=CC=CC2=[N+](C)C12C([N+](=O)[O-])=CC(=[N+]([O-])[O-])C=C2[N+](=O)[O-] (stereo not drawn)	Jurkat NFkB inh 72.6 | Jurkat NFkB conf inactive
O=C1C[C@@H]2c3c(cccc3CN1Cc1ccccc1F)C[C@@H](O)[C@H]2O	none (no result: JMJD2C inh, 697 NFkB inh, Jurkat NFkB inh, NR2E3 ag-2)
Cc1ccc(OCCN(C)C(=O)C2CCC(=O)N(CCCN3CCCC3=O)C2)cc1 (stereo not drawn)	none
CC(C)(C)S(=O)(=O)N1Cc2ccc(CO)cc2[C@H]1CCO	none (no result: JMJD2C inh, 697 NFkB inh, Jurkat NFkB inh, NR2E3 ag-2)
COC(=O)c1c(-c2ccc(Br)cc2)csc1NC(=O)Cc1ccc(OC)c(OC)c1	none
Cn1ccnc1SCC(=O)Nc1ccc(Br)cc1C(F)(F)F	none (no result: GalR3 antagonist)
CC(=O)OCC(=O)Nc1ccc([N+](=O)[O-])cc1Cl	none
O=C(Nc1ccc2ccccc2c1)c1ccccc1Cl	none (no result: JMJD2C inh, 697 NFkB inh, Jurkat NFkB inh, NR2E3 ag-2)
Cc1cccc(C)c1NC(=O)C1(C)CSCC(=O)N1CCCn1ccnc1 (stereo not drawn)	none (no result: JMJD2C inh, 697 NFkB inh, Jurkat NFkB inh, NR2E3 ag-1, NR2E3 ag-2)
COc1cccc(-c2cc(=O)c3cc(NC(=O)c4ccc(N(C)C)cc4)ccc3[nH]2)c1	Jurkat NFkB inh 87.3 (no result: NR2E3 ag-1, GalR3 antagonist) | Jurkat NFkB conf 57.1
CCOC(=O)C1CC(c2ccccc2)=NNC1=O (stereo not drawn)	none
Cc1ccc(NC(=O)Nc2ccc3c(c2)OCO3)cc1F	none | Jurkat NFkB conf inactive
C/C(=N\NC(=O)c1ccc(Cl)cc1)c1ccccn1	Jurkat NFkB inh 98 | Jurkat NFkB conf inactive
CC(=O)NC(=S)Nc1ccc2oc(=O)ccc2c1	none
Cc1cc(NC(=O)CSc2nnc3c(C)cc4c(C)ccc(C)c4n23)no1	Jurkat NFkB inh 59.1 | Jurkat NFkB conf inactive
COc1ccc(/C=C2\CCCC3C2=NN(C(=O)CSc2ncn[nH]2)C3c2ccc(OC)cc2)cc1 (stereo not drawn)	Jurkat NFkB inh 61.2 | Jurkat NFkB conf inactive
COC(=O)c1cc(COc2ccc3c4c(c(=O)oc3c2)CCC4)c(C)o1	none (no result: NR2E3 ag-1, GalR3 antagonist)
COc1ccccc1NC(=O)c1nc[nH]c1C(=O)Nc1ccccc1OC	Jurkat NFkB inh 51.1 | Jurkat NFkB conf inactive
COc1ccc([C@H]2CC(=O)C=C(c3cc(Cl)ccc3C)C2)cc1	none
COc1cc(/C=C/[N+](=O)[O-])ccc1OCc1cccc(C(=O)O)c1	Jurkat NFkB inh 69 (no result: NR2E3 ag-1, GalR3 antagonist, NR2E3 ag-2) | Jurkat NFkB conf inactive
CCN1/C(=C/c2cccc[n+]2C)Sc2ccc(OC)cc21	Jurkat NFkB inh 71.9 | Jurkat NFkB conf inactive
O=c1c(C=NCCCn2ccnc2)c(-c2ccccc2)[nH]n1-c1nc2ccccc2s1	JMJD2C inh inconclusive
CSc1nc(N(C)NC(=O)c2ccc(F)cc2)c2ccccc2n1	Jurkat NFkB inh 50.5 | Jurkat NFkB conf inactive
Cc1ccnc(Sc2ccc([N+](=O)[O-])cn2)n1	none
c1ccc(-c2noc(-c3ccc4c(c3)OCO4)n2)nc1	Jurkat NFkB inh 68.0 | Jurkat NFkB conf 69.2
CCCCCCCCCCCCCCCC[n+]1ccc(/C=N/O)cc1	Jurkat NFkB inh 79.6 | Jurkat NFkB conf 54.3
CCCCCCCCn1cnc2c(N)c(C)c(C)cc21	Jurkat NFkB inh 74.7 | Jurkat NFkB conf inactive
CC(=O)c1ccc(NC(=O)c2ccc(C)c(Br)c2)cc1	none
CC/C(=N\NC(=O)c1nnn(-c2nonc2N)c1-c1cccs1)c1ccccc1	none
Cc1cccc(-c2noc(-c3ccc4c(c3)OCO4)n2)c1	none | Jurkat NFkB conf inactive
O=C(NCc1cccnc1)/C(=C/c1ccc(-c2cccc(Cl)c2)o1)S(=O)(=O)c1ccccc1	none
CC12CN(S(=O)(=O)c3ccccc3)CC(C)(CN(S(=O)(=O)c3ccccc3)C1)C2	none
CC(C)(C)OC(=O)NCc1ccc(NC(=O)c2nc[nH]c2C(=O)NCCNC(=O)c2[nH]cnc2C(=O)Nc2ccc(CNC(=O)OC(C)(C)C)cc2)cc1	Jurkat NFkB inh 62 (no result: GalR3 antagonist, NR2E3 ag-2) | Jurkat NFkB conf inactive
O=C(NC(=S)Nc1ccc2nc[nH]c2c1)c1ccccc1	none
CC1=C(C)/C(=N\OS(=O)(=O)c2ccccc2)C=CC1=O	Jurkat NFkB inh 54.7, NR2E3 ag-1 74.2 (no result: GalR3 antagonist) | Jurkat NFkB conf inactive
CSCCC(NC(=O)COc1ccccc1)C(=O)NCC1COc2ccccc2O1 (stereo not drawn)	none
CC1Cc2ccccc2N1C(=S)NC(=O)c1cccc(Br)c1 (stereo not drawn)	none
O=c1[nH]c2cc([N+](=O)[O-])ccc2c2ccccc12	none (no result: JMJD2C inh, 697 NFkB inh, Jurkat NFkB inh, NR2E3 ag-2)
Cc1ccc(-c2cn(-c3ccccc3)c(SCC(=O)NC3CCS(=O)(=O)C3)n2)cc1C (stereo not drawn)	none | Jurkat NFkB conf inactive
CCCN1CCC(=O)N(CCSc2ccc(OC)cc2)CC1	Jurkat NFkB inh 53.5 | Jurkat NFkB conf inactive
COc1ccc2oc(=Nc3cc(F)ccc3F)c(C(N)=O)cc2c1	Jurkat NFkB inh 65.3 | Jurkat NFkB conf inactive
CCOc1ccccc1NC(=O)CN(c1ccc(OC)cc1)S(=O)(=O)c1c(C)noc1C	Jurkat NFkB inh 65.1 | Jurkat NFkB conf inactive
Cc1nc(Sc2nnnn2C)c2c3c(sc2n1)CCC3	Jurkat NFkB inh 63.7 | Jurkat NFkB conf 53.0
COC(=O)c1cc(OC)c(OC)cc1NC(=S)NC(=O)c1ccco1	Jurkat NFkB inh 85.5 | Jurkat NFkB conf inactive
